Laboratory results: publication PMC10171401 (Nature methods, 2022)
Read-outs that look alike come from different tables or passages of the source.

What was measured:
[1] = tested on: cAMP in L23 pyramidal neurons; test: In vivo 2pFLIM of tonic cAMP in L23 pyramidal neurons of awake head-fixed mice; design: species or system mouse; conditions: for effect on cAMP in neuronal dendrites / effect on cAMP in neuronal somas: intraperitoneal, yohimbine 5 mg/kg, propranolol 25 mg/kg
In short: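 Awake, head-fixed mice carried cAMPFIRE-L in L2/3 somatosensory neurons, introduced by in utero electroporation at E15.5, and were imaged by 2pFLIM through a cranial window fitted at P30–60. Isoflurane (1.5%) was given by nose cone; other drugs were given i.p., including morphine at 25 mg/kg. Lifetime was taken as mean photon emission time from soma and dendrite ROIs. Data are mean ± s.e.m.; paired two-tailed t-test.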

cAMP in L23 neurons = test: In vivo 2pFLIM of cAMP responses to enforced running in L23 neurons; design: species or system mouse; conditions: intraperitoneal injection; cAMPFIRE-L
In short: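 cAMPFIRE-L was expressed in L2/3 somatosensory pyramidal neurons by in utero electroporation of C57BL/6 embryos at E15.5. Plasmid (~2–3 μg/μL, 1 μL) went into the lateral ventricle, followed by five 100-ms pulses at 35 V, 1 Hz. A cranial window was fitted at P30–60 with two weeks' recovery. Awake head-fixed mice on a treadmill (rotary-encoder velocity) were imaged by 2pFLIM of running-evoked responses before and after i.p. drug.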

cAMP [2] = assay type: cell-based, human; conditions: propranolol 1 μM; HEK cells
In short: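 HEK-293 cells were grown in MEM with 10% FBS at 37°C in 5% CO2, plated on poly-D-lysine coverslips and transfected by Lipofectamine-2000 (0.5–3 μg plasmid per dish). Cells were given norepinephrine, then 25 μM forskolin plus 50 μM IBMX. CFP/YFP ratios were computed after per-channel background subtraction and normalized to the forskolin/IBMX response. Concentration-response curves were fitted with the Hill equation.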

cAMP [3] = test: 2pFLIM response to norepinephrine in CA1 neurons in cultured hippocampal slices; assay type: cell-based, rat
In short: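 Rat hippocampal slices (400 μm, P6–7 pups of both sexes) were cultured at 35°C in 5% CO2 and imaged 2–3 days after transfection in carbogen-gassed aCSF with 4 mM CaCl2 and 4 mM MgCl2. CA1 neurons expressing cAMPFIRE-M received 0.1 μM norepinephrine with or without 1 μM propranolol, followed by wash. cAMPFIRE-L and its R279E mutant received 1 μM norepinephrine. Data are mean ± s.e.m. over cells.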

Structure (SMILES) | effect on cAMP levels in neuronal somas ([1]; 1.5% inhaled, measured using cAMPFIRE-L) | effect on cAMP in neuronal dendrites ([1]; cAMPFIRE-L) | effect on cAMP in neuronal somas ([1]; cAMPFIRE-L) | effect on negative cAMP responses to enforced running (cAMP in L23 neurons) | effect on positive cAMP responses to enforced running (cAMP in L23 neurons) | effect on sensor response to norepinephrine (cAMP [2]) | effect on sensor response to norepinephrine (cAMP [3]) | time to plateau of cAMP decrease post administration ([1]; morphine 25 mg/kg) | effect on cAMP activity in L23 neurons ([1]; morphine 25 mg/kg, cAMPFIRE-L)
FC(F)OC(Cl)C(F)(F)F (stereo not shown) [Isoflurane, isoflurane] | significantly reduced | – | – | – | – | – | – | – | –
COC(=O)[C@@H]1[C@H]2C[C@H]3c4[nH]c5ccccc5c4CCN3C[C@@H]2CC[C@@H]1O [yohimbine] | – | increased | little effect | significantly attenuated | increased | – | – | – | –
CC(C)NCC(O)COc1cccc2ccccc12 (stereo not shown) [propranolol] | – | decreased | decreased | reduced | did not affect | blocked | blocked | – | –
CN1CC[C@]23c4c5ccc(O)c4O[C@H]2[C@@H](O)C=C[C@H]3[C@H]1C5 [Morphine, morphine] | – | – | – | – | – | – | – | ~ 40 minutes | decreased
